# From ChEMBL document CHEMBL1144229, “RCAI-17, 22, 24-26, 29, 31, 34-36, 38-40, and 88, the analogs of KRN7000 with a sulfonamide linkage: their synthesis and bioactivity for mouse natural killer T cells to produce Th2-biased cytokines” (Bioorg Med Chem, 2008)
# Activity calls are given as the source filed them. The rule behind the calls is not given here.
# Columns and labels:
# Format in all cases: functional, cell-based
# T-cell [1] = experiment: Induction of IL4 production in C57BL/6 mouse natural killer T cells after 48 hrs by cytometric bead array
# Outline: (§1)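 Spleen cells (approx. 4 × 10⁵) from female C57BL/6 mice aged 6–8 weeks were cultured 48 h at 37 °C in humidified 5% CO₂. Medium was RPMI 1640 with 10% heat-inactivated FCS, 2 mM L-glutamine, penicillin/streptomycin and 10 mM Hepes, plus glycolipid at 2, 20 or 200 ng/mL. Supernatant IFN-γ, IL-4 and IL-13 were read by cytometric bead array with PE detection, interpolated from standard curves. Values are means of three wells.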
# T-cell [2] = experiment: Induction of IL13 production in C57BL/6 mouse natural killer T cells after 48 hrs by cytometric bead array; outline: as §1
# T-cell [3] = experiment: Induction of IFN-gamma production in C57BL/6 mouse natural killer T cells upto 200 ng/ml after 48 hrs by cytometric bead array relative to KRN7000; outline: as §1
# T-cell [4] = experiment: Induction of IFN-gamma production in C57BL/6 mouse natural killer T cells after 48 hrs by cytometric bead array
# Outline: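 Spleen cells (about 4 × 10⁵) from female C57BL/6 mice aged 6–8 weeks, in RPMI 1640 with 10% heat-inactivated FCS, glutamine, antibiotics and Hepes, at 37 °C in 5% CO₂. Cells were stimulated with glycolipid at 2, 20 or 200 ng/mL for 48 h. Supernatant IFN-γ was measured by cytometric bead array on FACS against a kit standard curve. Mean of three wells.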
# T-cell [5] = experiment: Induction of IL4 production in C57BL/6 mouse natural killer T cells at 2 ng/ml after 48 hrs by cytometric bead array; outline: as §1
# T-cell [6] = experiment: Induction of IL13 production in C57BL/6 mouse natural killer T cells at 2 ng/ml after 48 hrs by cytometric bead array; outline: as §1
Structure (SMILES),Activity (T-cell [1]),Activity (T-cell [2]),Activity (T-cell [3]),Activity (T-cell [4]),Activity (T-cell [5]),Activity (T-cell [6])
CCCCCCCCCCCCCC[C@@H](O)[C@@H](O)[C@H](CO[C@H]1O[C@H](CO)[C@H](O)[C@H](O)[C@H]1O)NS(=O)(=O)c1cccc(C)c1,Active,Active,inactive,,,
CCCCCCCCCCCCCCCCS(=O)(=O)N[C@@H](CO[C@H]1O[C@H](CO)[C@H](O)[C@H](O)[C@H]1O)[C@H](O)[C@H](O)CCCCCCCCCCCCCC,,,inactive,,,
CCCCCCCCCCCCCC[C@@H](O)[C@@H](O)[C@H](CO[C@H]1O[C@H](CO)[C@H](O)[C@H](O)[C@H]1O)NS(=O)(=O)c1ccccc1C,Active,Active,inactive,,,
CCCCCCCCCCCCCC[C@@H](O)[C@@H](O)[C@H](CO[C@H]1O[C@H](CO)[C@H](O)[C@H](O)[C@H]1O)NS(=O)(=O)c1ccc(C)cc1,Active,Active,inactive,,,
CCCCCCCCCCCCCC[C@@H](O)[C@@H](O)[C@H](CO[C@H]1O[C@H](CO)[C@H](O)[C@H](O)[C@H]1O)NS(=O)(=O)c1ccc(-c2ccccc2)cc1,Active,Active,inactive,,,
CCCCCCCCCCCCCCCCCC(=O)N[C@@H](CO[C@H]1O[C@H](CO)[C@H](O)[C@H](O)[C@H]1O)[C@H](O)[C@H](O)CCCCCCCCCCCCCC,,,,Active,,
CCCCCCCCCCCCCCCCCCCCCCCCCC(=O)N[C@@H](CO[C@H]1O[C@H](CO)[C@H](O)[C@H](O)[C@H]1O)[C@H](O)[C@H](O)CCCCCCCCCCCCCC,Active,Active,,,,
CCCCCCCCCCCCCC[C@@H](O)[C@@H](O)[C@H](CO[C@H]1O[C@H](CO)[C@H](O)[C@H](O)[C@H]1O)NC(=O)c1ccc(C)cc1,,,,inactive,,
CCCCCCCCCCCCCC[C@@H](O)[C@@H](O)[C@H](CO[C@H]1O[C@H](CO)[C@H](O)[C@H](O)[C@H]1O)NS(=O)(=O)c1ccc(NC(C)=O)cc1,Active,Active,inactive,,Active,Active
CCCCCCCCCCCCCC[C@@H](O)[C@@H](O)[C@H](CO[C@H]1O[C@H](CO)[C@H](O)[C@H](O)[C@H]1O)NS(=O)(=O)c1ccc(OC)cc1,Active,Active,inactive,,,
CCCCCCCCCCCCCC[C@@H](O)[C@@H](O)[C@H](CO[C@H]1O[C@H](CO)[C@H](O)[C@H](O)[C@H]1O)NS(=O)(=O)c1cccc2ccccc12,Active,Active,inactive,,,
CCCCCCCCCCCCCC[C@@H](O)[C@@H](O)[C@H](CC[C@H]1O[C@H](CO)[C@H](O)[C@H](O)[C@H]1O)NS(=O)(=O)c1ccc(C)cc1,inactive,inactive,,inactive,,
CCCCCCCCCCCCCCCCCCCCCCCC(=O)N[C@@H](CO[C@H]1O[C@H](CO)[C@H](O)[C@H](O)[C@H]1O)[C@H](O)[C@H](O)CCCCC,Active,Active,,,,
